Activity calls are given as the source filed them. No cut-off for these calls is given here.
Legend:
HCT-116 [1] = test: Induction of apoptosis in human HCT116 cells assessed as G1 phase cells level at 2 uM incubated for 24 hrs by […]PI staining based cytometry (reference value: 65.2%); assay type: functional
Outline: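 Cells were treated for 24 h, then fixed in 75% ethanol at -20 °C overnight. RNA was digested with 0.2 mg/mL RNase A for 30 min at 37 °C. Cells were stained with 50 µg/mL PI for 30 min in the dark, and DNA content was read by flow cytometry.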

RKO = test: Cytotoxicity against human RKO cells assessed as reduction in cell viability incubated for 24 hrs by MTT assay; assay type: functional, cell-based
Outline: (§1)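 Cells were kept in McCoy's 5A with 10% fetal bovine serum, streptomycin and 100 units·mL⁻¹ penicillin at 37 °C under 5% CO₂/95% air. Viability was read by MTT optical density. IC50 is the concentration that lowers optical density by 50% relative to untreated cells. Values are means with SD of at least three independent determinations.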

HCT-116 [2] = test: Induction of apoptosis in Bax-/- human HCT116 cells assessed as necrotic cells level pre-incubated with 20 uM pan-caspase inhibitor Z-VAD-FMK for 5 hrs followed by compound addition and further incubated for 48 hrs by Annexin V-FITC/PI staining based cytometry (reference value: 0.2%); assay type: functional; design: scale not given: the % may be the effect or the level left
HCT-116 [3] = test: Induction of apoptosis in human HCT116 cells assessed as late apoptotic cells level at 2 uM incubated for 24 hrs by Annexin V-FITC/PI staining based cytometry (reference value: 0.5%); assay type: functional
HCT-116 [4] = test: Induction of apoptosis in Bax-/- human HCT116 cells assessed as late apoptotic cells level incubated for 48 hrs by Annexin V-FITC/PI staining based cytometry (reference value: 0.1%); assay type: functional
Outline: (§2)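 Cells were plated at 5×10^5 per well and treated once 80% confluent. After trypsinisation and two washes in ice-cold PBS (pH 7.4), cells were stained with Annexin V-FITC and PI for 15 min at room temperature in the dark. Analysis was by flow cytometry. The legend gives vehicle or 4 µM for the p53-/- and Bax-/- lines.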

HCT-116 [5] = test: Induction of apoptosis in human HCT116 cells assessed as late apoptotic cells level pre-incubated with 20 uM pan-caspase inhibitor Z-VAD-FMK for 5 hrs followed by compound addition and further incubated for 48 hrs by Annexin V-FITC/PI staining based cytometry (reference value: 0.0%); assay type: functional; design: scale not given: the % may be the effect or the level left
HCT-116 [6] = test: Induction of apoptosis in human HCT116 cells assessed as necrotic cells level pre-incubated with 20 uM pan-caspase inhibitor Z-VAD-FMK for 5 hrs followed by compound addition and further incubated for 48 hrs by Annexin V-FITC/PI staining based cytometry (reference value: 0.2%); assay type: functional; design: scale not given: the % may be the effect or the level left
HCT-116 [7] = test: Inhibition of colony formation of human HCT116 cells incubated for 24 hrs by crystal violet staining based photography; assay type: functional, cell-based
Outline: (§3)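 Cells (HCT116, RKO, HCT116 p53-/-, HCT116 Bax-/-) seeded at 300 per well in 12-well plates for 48 h, then treated 24 h. Drug medium replaced with fresh medium; about 10 days later colonies stained 15 min with crystal violet, photographed and counted. Run in triplicate.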

HCT-116 [8] = test: Inhibition of colony formation of human HCT116 cells incubated for 24 hrs and measured after 10 days post dose in fresh medium by crystal violet staining based photography; assay type: functional, cell-based; outline: as §3
HCT-116 [9] = test: Induction of apoptosis in human HCT116 cells assessed as increase in cleaved PARP level at 4 uM incubated for 24 hrs by Western blot method; assay type: functional, cell-based
Outline: (§4)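 Lysates were made in SDS buffer (2% SDS, 50 mM Tris-HCl pH 6.8) and quantified by BCA. Equal protein was run on 10% SDS-PAGE and transferred to PVDF. Membranes were blocked in 5% milk, probed overnight at 4 °C for cleaved PARP (1:1000) with GAPDH (1:5000), and detected with HRP secondary antibody and ECL.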

BGC-823 = test: Cytotoxicity against human BGC823 cells assessed as reduction in cell viability incubated for 24 hrs by MTT assay; assay type: functional, cell-based; conditions: BGC-823, 24 h; outline: as §1
HCT-116 [10] = test: Cytotoxicity against human HCT116 cells assessed as reduction in cell viability incubated for 24 hrs by MTT assay; assay type: functional, cell-based; conditions: HCT-116, 24 h; outline: as §1
HCT-116 [11] = test: Cytotoxicity against Bax-/- human HCT116 cells assessed as reduction in cell viability incubated for 24 hrs by CCK8 assay; assay type: functional, cell-based
Outline: (§5)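 Cells were seeded at 3×10^4 per well, grown 24 h, then exposed to increasing concentrations for 24 h. CCK-8 reagent was added for 1 h at 37 °C and absorbance was read at 450 nm. Cells were kept in McCoy's 5A with 10% FBS, and n=3.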

HCT-116 [12] = test: Induction of apoptosis in p53-/- human HCT116 cells assessed as early apoptotic cells level at 4 uM incubated for 48 hrs by Annexin V-FITC/PI staining based cytometry (reference value: 2.9%); assay type: functional; outline: as §2
PC-3 = test: Cytotoxicity against human PC3 cells assessed as reduction in cell viability incubated for 24 hrs by MTT assay; assay type: functional, cell-based; conditions: PC-3, 24 h; outline: as §1
HCT-116 [13] = test: Induction of apoptosis in human HCT116 cells assessed as early apoptotic cells level at 4 uM incubated for 24 hrs by Annexin V-FITC/PI staining based cytometry (reference value: 1.3%); assay type: functional
HCT-116 [14] = test: Cytotoxicity against p53-/- human HCT116 cells assessed as reduction in cell viability incubated for 24 hrs by CCK8 assay; assay type: functional, cell-based; outline: as §5
HCT-116 [15] = test: Induction of apoptosis in human HCT116 cells assessed as increase in cleaved PARP level at 2 uM incubated for 24 hrs by Western blot method; assay type: functional, cell-based; outline: as §4
HCT-116 [16] = test: Induction of apoptosis in Bax-/- human HCT116 cells assessed as increase in cleaved PARP level pre-incubated with 20 uM pan-caspase inhibitor Z-VAD-FMK for 5 hrs followed by compound addition and further incubated for 48 hrs by Western blot method; assay type: functional, cell-based
Outline: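 Cells were pretreated for 5 h with DMSO or 20 µM Z-VAD-FMK before compound exposure. Lysates were made in SDS buffer and quantified by BCA. Proteins were run on 10% SDS-PAGE, transferred to PVDF, and probed with cleaved PARP (1:1000) and GAPDH (1:5000) loading control, with ECL detection.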

HCT-116 [17] = test: Induction of apoptosis in p53-/- human HCT116 cells assessed as necrotic cells level at 4 uM incubated for 48 hrs by Annexin V-FITC/PI staining based cytometry (reference value: 0.8%); assay type: functional
Outline: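 HCT116 p53-/- cells (Vogelstein line) in McCoy's 5A with 10% FBS, 37 °C, 5% CO2. Seeded at 5×10^5 in 6-well plates, treated with vehicle or 4 μM at 80% confluence. After treatment, trypsinised, washed twice in ice-cold PBS pH 7.4, and stained in binding buffer with Annexin V-FITC and PI for 15 min at room temperature in the dark. Read by flow cytometry.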

HCT-116 [18] = test: Cytotoxicity against human HCT116 cells assessed as reduction in cell viability incubated for 24 hrs by CCK8 assay; assay type: functional, cell-based; outline: as §5
HCT-116 [19] = test: Induction of apoptosis in Bax-/- human HCT116 cells assessed as late apoptotic cells level pre-incubated with 20 uM pan-caspase inhibitor Z-VAD-FMK for 5 hrs followed by compound addition and further incubated for 48 hrs by Annexin V-FITC/PI staining based cytometry (reference value: 0.1%); assay type: functional; design: scale not given: the % may be the effect or the level left

## CCN(CC)CCCNC(=O)c1cn(CCCc2ccccc2)c2cc(Cl)ccc2c1=O.Cl
HCT-116 [1]
  Activity: 46.7%
RKO
  IC50: 4.87 µM
HCT-116 [2]
  Activity: 1.2%
HCT-116 [3]
  Activity: 1.5%
HCT-116 [4]
  Activity: 1.7%
HCT-116 [5]
  Activity: 2%
HCT-116 [6]
  Activity: 3.5%
HCT-116 [7]
  inhibition: Dose-dependent effect
HCT-116 [8]
  inhibition: Dose-dependent effect
HCT-116 [9]
  Activity: Active
BGC-823
  IC50: 4.92 µM
HCT-116 [10]
  IC50: 5.79 µM
HCT-116 [11]
  Activity: Dose-dependent effect
HCT-116 [12]
  Activity: 24.8%
PC-3
  IC50: 6.41 µM
HCT-116 [13]
  Activity: 38.2%
HCT-116 [14]
  Activity: Dose-dependent effect
HCT-116 [15]
  Activity: Active
HCT-116 [16]
  Activity: inactive
HCT-116 [17]
  Activity: 1.8%
HCT-116 [18]
  growth inhibition (GI): Dose-dependent effect
HCT-116 [18]; HCT-116, 24 h
  IC50: 5.79 µM
HCT-116 [19]
  Activity: 0.9%

Reference: ChEMBL document CHEMBL4190353, “Synthesis, structure-activity relationships and preliminary mechanism of action of novel water-soluble 4-quinolone-3-carboxamides as antiproliferative agents” (Eur J Med Chem, 2017)
